Reference: article PMC8542630 (Cell chemical biology, 2021)

What was measured:
Hs-dynein 1 [1] = target: T1, Hs-dynein 1 (Homo sapiens, UniProt Q14204); assay: Radioactive ATPase assay, basal ATPase activity of Hs-dynein 1; type: biochemical
Outline: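 Hs-dynein 1 motor construct (N-terminal His6, aa 1320–4646) at 30 nM, without microtubules. Radioactive ATPase reaction ran for 45 min with test compound. Percent inhibition was obtained by normalising the ATPase rate with compound to DMSO control.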

Hs-dynein 1 [2] = target: T1, Hs-dynein 1; assay: Radioactive ATPase assay, microtubule-stimulated ATPase activity of Hs-dynein 1; type: biochemical
Outline: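 Radioactive ATPase assay with Hs-dynein 1 (His6, aa 1320–4646; 30 nM) in the presence of microtubules. Reaction time was 45 min, and rates with test compound were normalised to DMSO control.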

Dm-spastin = Dm-spastin (Drosophila melanogaster, UniProt Q8I0P1, DEL311-372); assay: NADH-coupled steady-state ATPase assay, Dm-spastin; type: biochemical, D. melanogaster
Mm-VCP/p97 = Mm-VCP/p97 (Mus musculus, UniProt Q01853); assay: NADH-coupled steady-state ATPase assay, Mm-VCP/p97; type: biochemical, M. musculus
Mm-VCP/p97, sequence (Q01853 whole entry): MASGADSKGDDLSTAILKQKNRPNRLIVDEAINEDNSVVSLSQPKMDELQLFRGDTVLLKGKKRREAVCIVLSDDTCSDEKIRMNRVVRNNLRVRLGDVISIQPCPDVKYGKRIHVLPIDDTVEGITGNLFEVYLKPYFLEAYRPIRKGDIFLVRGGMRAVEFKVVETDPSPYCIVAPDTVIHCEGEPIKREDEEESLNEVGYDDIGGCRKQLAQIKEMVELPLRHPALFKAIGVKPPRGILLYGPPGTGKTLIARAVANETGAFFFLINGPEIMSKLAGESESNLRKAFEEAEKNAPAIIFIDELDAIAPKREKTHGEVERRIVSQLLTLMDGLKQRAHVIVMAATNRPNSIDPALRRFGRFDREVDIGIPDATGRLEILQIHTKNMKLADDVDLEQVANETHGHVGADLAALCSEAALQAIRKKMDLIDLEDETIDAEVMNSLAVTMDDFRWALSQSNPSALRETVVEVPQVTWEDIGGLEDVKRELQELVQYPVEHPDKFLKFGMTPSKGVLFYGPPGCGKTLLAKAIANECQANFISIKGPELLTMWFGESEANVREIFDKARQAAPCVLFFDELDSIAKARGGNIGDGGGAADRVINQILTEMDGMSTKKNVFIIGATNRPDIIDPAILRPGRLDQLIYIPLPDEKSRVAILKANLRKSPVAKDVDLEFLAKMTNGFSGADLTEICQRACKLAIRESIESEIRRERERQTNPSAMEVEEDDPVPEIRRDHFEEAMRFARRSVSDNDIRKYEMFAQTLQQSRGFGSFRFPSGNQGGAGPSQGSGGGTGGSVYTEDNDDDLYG

Xl-katanin = Xl-katanin (Xenopus laevis, UniProt Q9PUL2); assay: NADH-coupled steady-state ATPase assay, Xl-katanin; type: biochemical, X. laevis
Xl-katanin, sequence (Q9PUL2 whole entry): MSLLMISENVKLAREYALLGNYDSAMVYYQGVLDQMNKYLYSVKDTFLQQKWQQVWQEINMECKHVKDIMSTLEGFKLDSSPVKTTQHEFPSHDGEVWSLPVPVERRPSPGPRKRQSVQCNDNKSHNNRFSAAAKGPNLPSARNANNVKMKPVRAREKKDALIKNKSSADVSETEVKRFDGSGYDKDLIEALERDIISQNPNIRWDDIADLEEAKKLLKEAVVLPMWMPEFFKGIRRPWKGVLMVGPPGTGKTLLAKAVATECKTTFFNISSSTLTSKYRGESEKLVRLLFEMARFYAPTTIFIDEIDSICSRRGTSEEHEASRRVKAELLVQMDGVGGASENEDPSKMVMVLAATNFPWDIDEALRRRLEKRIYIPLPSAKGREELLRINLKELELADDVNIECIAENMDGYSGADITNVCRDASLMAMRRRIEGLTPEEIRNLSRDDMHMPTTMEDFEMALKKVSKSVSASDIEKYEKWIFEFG
Outline: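 Recombinant Xl-katanin (50 nM; E. coli, MBP-trap, MonoQ and gel filtration) in 25 mM K-HEPES pH 7.5, 70 mM KCl, 20 mM (NH4)2SO4, 5 mM MgCl2, 2.5 mM DTT, 0.01% Triton X-100 plus NADH-coupled regeneration mix. After 10 min RT preincubation with test compound, MgATP started the reaction. The fluorescence decrease rate (340/440 nm) was converted to ATPase rate using an ADP standard curve.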

Hs-FIGL1 = target: T2, Hs-FIGL1 (Homo sapiens, UniProt Q6PIW4); assay: NADH-coupled steady-state ATPase assay, Hs-FIGL1; type: biochemical, H. sapiens
T2 sequence (Q6PIW4 288-674): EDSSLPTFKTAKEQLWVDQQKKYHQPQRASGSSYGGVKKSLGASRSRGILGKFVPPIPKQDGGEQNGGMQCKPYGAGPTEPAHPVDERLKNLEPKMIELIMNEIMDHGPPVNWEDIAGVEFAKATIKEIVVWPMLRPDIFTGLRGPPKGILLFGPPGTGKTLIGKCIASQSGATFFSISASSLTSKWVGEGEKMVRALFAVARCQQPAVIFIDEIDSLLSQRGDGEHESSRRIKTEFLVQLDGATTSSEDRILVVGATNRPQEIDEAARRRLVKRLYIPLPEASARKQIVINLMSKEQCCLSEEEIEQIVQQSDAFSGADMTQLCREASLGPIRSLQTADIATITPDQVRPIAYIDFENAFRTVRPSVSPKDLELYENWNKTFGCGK
Outline: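 Recombinant Hs-FIGL1 (50 nM; E. coli-expressed) in 25 mM Na-MES pH 6.5, 70 mM KOAc, 20 mM (NH4)2SO4, 5 mM Mg(OAc)2, 1 mM TCEP, 0.01% Triton X-100, with NADH/PEP/pyruvate kinase/lactate dehydrogenase coupling system. Protein preincubated 10 min at RT with test compound, then MgATP added. NADH fluorescence (ex 340, em 440 nm) slope converted to ATPase rate with an ADP standard curve.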

GFP-Sc-Dyn [3] = target: T3, GFP-Sc-Dyn (Saccharomyces cerevisiae, UniProt P36022); assay: NADH-coupled steady-state ATPase assay, GFP-Sc-Dyn basal ATPase; type: biochemical, S. cerevisiae
Sc-Dyn-lyso = Sc-Dyn-lyso (Saccharomyces cerevisiae, UniProt P36022); assay: NADH-coupled steady-state ATPase assay, Sc-Dyn-lyso; type: biochemical, S. cerevisiae
Outline: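 Ten-dose DMSO serial dilution of test compound (stock top 4 mM) was preincubated 10 min at RT. MgATP (10 mM stock) started the reaction, and NADH fluorescence slopes were converted via an ADP standard curve.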

[4] = target: T4, GFP-Sc-Dyn AAA3 E/Q (E2488Q) (Saccharomyces cerevisiae, UniProt P36022, E2488Q); assay: NADH-coupled steady-state ATPase assay, GFP-Sc-Dyn AAA3 E/Q mutant; type: biochemical, S. cerevisiae
[5] = target: GFP-Sc-Dyn AAA3 E/Q (E2488Q); assay: as above; type: biochemical, S. cerevisiae; conditions: 1 mM MgATP, n=3
[6] = target: GFP-Sc-Dyn AAA4 E/Q (E2819Q) (Saccharomyces cerevisiae, UniProt P36022, E2819Q); assay: NADH-coupled steady-state ATPase assay, GFP-Sc-Dyn AAA4 E/Q mutant; type: biochemical, S. cerevisiae
[7] = target: GFP-Sc-Dyn AAA4 E/Q (E2819Q); assay: as above; type: biochemical, S. cerevisiae; conditions: 1 mM MgATP, n=3
[8] = target: Sc-Dyn-lysoMut (AAA1 E/Q) (Saccharomyces cerevisiae, UniProt P36022, E1849Q); assay: Microscale thermophoresis; type: binding, S. cerevisiae
[9] = target: GFP-Sc-Dyn AAA1 E/Q (E1849Q) (Saccharomyces cerevisiae, UniProt P36022, E1849Q); assay: Microscale thermophoresis; type: binding, S. cerevisiae
[10] = target: T4, GFP-Sc-Dyn AAA3 E/Q (E2488Q); assay: Microscale thermophoresis; type: binding, S. cerevisiae
GFP-Sc-Dyn [11] = target: T3, GFP-Sc-Dyn; assay: Microtubule gliding assay; type: biochemical, S. cerevisiae; conditions: 25 μM compound
Sc-DynGST = Sc-DynGST (Saccharomyces cerevisiae, UniProt P36022); assay: Single-molecule motility assay; type: biochemical, S. cerevisiae
[12] = 1% DMSO, 1 mM Mg-ATP, mean ± SD
[13] = single-molecule, 0-50 μM compound

T1 sequence (Q14204 1320-4646): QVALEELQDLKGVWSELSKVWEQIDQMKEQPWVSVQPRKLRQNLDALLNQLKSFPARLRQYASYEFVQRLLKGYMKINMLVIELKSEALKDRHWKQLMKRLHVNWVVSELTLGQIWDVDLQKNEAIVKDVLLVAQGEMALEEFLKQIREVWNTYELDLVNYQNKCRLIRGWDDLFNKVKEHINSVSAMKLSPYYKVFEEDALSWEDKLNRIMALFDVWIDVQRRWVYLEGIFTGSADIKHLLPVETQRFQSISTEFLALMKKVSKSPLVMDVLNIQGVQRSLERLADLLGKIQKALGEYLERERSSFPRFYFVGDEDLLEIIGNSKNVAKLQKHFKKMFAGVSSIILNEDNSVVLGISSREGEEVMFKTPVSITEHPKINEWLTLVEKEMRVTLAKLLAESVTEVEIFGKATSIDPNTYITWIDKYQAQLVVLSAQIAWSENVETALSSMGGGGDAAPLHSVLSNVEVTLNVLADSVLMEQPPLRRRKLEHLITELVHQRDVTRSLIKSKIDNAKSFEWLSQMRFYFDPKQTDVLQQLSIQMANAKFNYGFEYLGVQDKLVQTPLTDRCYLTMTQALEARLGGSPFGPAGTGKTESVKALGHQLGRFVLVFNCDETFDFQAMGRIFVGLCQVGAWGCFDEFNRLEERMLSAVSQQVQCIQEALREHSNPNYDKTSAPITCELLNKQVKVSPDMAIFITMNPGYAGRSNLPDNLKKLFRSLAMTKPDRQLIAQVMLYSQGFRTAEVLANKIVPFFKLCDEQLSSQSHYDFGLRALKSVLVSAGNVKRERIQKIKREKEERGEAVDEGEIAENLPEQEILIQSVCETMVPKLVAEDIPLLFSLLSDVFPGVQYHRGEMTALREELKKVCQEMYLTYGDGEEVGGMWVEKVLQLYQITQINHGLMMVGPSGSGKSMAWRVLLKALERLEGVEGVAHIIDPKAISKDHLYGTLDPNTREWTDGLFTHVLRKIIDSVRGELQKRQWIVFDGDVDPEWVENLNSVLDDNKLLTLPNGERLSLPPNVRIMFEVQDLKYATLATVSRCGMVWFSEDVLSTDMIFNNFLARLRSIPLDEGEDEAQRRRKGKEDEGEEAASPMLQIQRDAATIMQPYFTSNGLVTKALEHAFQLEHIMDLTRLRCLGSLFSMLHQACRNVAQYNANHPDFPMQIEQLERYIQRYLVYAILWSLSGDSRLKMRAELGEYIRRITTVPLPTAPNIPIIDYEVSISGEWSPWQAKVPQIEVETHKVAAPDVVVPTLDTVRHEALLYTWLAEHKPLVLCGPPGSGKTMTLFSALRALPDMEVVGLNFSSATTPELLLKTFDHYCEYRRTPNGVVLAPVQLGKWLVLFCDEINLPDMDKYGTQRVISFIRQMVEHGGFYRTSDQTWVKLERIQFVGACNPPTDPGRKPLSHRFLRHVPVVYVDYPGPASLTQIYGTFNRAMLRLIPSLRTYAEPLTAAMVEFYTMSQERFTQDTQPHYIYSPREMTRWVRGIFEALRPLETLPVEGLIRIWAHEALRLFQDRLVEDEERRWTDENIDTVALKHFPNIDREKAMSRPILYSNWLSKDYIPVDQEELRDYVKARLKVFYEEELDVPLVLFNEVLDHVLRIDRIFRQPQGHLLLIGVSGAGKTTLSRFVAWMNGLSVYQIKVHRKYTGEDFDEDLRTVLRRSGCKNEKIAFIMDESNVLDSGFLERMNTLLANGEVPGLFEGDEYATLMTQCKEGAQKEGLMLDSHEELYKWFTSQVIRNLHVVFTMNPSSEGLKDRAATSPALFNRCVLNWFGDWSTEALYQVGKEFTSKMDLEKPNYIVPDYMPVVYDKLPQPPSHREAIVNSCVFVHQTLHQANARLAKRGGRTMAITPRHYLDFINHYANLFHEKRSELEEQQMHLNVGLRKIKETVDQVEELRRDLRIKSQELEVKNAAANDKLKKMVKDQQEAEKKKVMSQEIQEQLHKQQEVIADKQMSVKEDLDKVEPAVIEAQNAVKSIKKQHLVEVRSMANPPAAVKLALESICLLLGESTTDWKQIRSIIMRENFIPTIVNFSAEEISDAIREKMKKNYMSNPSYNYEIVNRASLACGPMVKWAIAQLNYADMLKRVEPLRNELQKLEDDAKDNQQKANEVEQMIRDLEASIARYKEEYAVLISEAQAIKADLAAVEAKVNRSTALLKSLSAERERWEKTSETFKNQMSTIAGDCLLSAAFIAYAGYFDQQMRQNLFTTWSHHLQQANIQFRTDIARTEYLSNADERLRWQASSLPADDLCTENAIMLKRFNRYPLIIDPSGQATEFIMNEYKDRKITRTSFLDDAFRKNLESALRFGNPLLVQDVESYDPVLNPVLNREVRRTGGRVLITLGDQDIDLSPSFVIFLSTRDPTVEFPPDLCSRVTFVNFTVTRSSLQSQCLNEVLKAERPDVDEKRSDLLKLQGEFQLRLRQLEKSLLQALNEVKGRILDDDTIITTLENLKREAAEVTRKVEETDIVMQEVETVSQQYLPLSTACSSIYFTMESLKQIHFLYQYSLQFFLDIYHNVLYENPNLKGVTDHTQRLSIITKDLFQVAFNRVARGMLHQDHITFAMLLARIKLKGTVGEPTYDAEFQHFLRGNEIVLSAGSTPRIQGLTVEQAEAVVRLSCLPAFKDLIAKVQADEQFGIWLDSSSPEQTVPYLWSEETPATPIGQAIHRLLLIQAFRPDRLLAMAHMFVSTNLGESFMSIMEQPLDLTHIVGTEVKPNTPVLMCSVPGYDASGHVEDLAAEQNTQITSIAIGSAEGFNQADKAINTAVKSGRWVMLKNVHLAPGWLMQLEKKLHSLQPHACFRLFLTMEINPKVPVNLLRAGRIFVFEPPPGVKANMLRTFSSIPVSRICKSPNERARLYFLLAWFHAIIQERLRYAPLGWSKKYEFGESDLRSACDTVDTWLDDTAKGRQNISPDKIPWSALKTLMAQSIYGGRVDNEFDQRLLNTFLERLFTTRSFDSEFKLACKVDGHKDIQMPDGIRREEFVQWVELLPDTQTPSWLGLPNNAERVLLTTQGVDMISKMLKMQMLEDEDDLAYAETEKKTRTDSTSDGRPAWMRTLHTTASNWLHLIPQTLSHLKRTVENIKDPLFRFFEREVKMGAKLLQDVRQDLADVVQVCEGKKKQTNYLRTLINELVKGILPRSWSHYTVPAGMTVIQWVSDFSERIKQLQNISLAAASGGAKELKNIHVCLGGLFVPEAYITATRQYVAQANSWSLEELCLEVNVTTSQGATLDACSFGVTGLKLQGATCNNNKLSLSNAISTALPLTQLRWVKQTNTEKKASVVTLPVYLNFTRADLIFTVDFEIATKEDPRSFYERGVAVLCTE

`N#Cc1c(C2(c3ccc(Cl)cc3)CC2)nn2c(=O)c(Oc3cccc(Br)c3)c[nH]c12` [compound 20, 6-(3-bromophenoxy)-2-[1-(4-chlorophenyl)cyclopropyl]-7-oxo-4H-pyrazolo[1,5-a]pyrimidine-3-carbonitrile] was tested, and the IC50 (Hs-dynein 1 [1]) was 12 ± 9.3 µM, the “Inhibition of Hs-dynein 1 basal ATPase activity (in words)” value (Hs-dynein 1 [1]; compounds tested at 20 μM, 1 mM MgATP, no microtubules, n=2) was “most active” and the IC50 (Hs-dynein 1 [2]) was about 10 µM. The “Reduction of ATPase activity, Dm-spastin” value (Dm-spastin; 20 μM, 1 mM MgATP) was under 25%, the “Percent steady-state ATPase activity, Dm-spastin” value (Dm-spastin; compound 20 μM, mean ± SD, n=3) was 88 ± 4.4% and the “Reduction of ATPase activity, Mm-VCP” value (Mm-VCP/p97; 20 μM, 1 mM MgATP) was under 25%. The “Percent steady-state ATPase activity, Mm-p97” value (Mm-VCP/p97; compound 20 μM, mean ± SD, n=3) was 99 ± 7.9%, the “Reduction of ATPase activity, Xl-katanin” value (Xl-katanin; 20 μM, 1 mM MgATP) was under 25% and the “Percent steady-state ATPase activity, Xl-katanin” value (Xl-katanin; compound 20 μM, mean ± SD, n=3) was 76 ± 9.0%. The “Percent steady-state ATPase activity, Hs-FIGL” value (Hs-FIGL1; compound 20 μM, mean ± SD, n=3) was 15 ± 11%, the inhibition at 20 µM (Hs-FIGL1; read-out: Inhibition of ATPase activity, Hs-FIGL1) was about 85% and the IC50 (GFP-Sc-Dyn [3]) was 14 ± 1 µM. For the same compound, the IC50 (Sc-Dyn-lyso) was 15 ± 3.1 µM, the IC50 [4] was 8.2 ± 1.4 µM and the “IC50 fold lower than that of GFP-Sc-Dyn, AAA3 E/Q mutant” value [5] was ~ 2 fold. The IC50 [6] was 2.9 ± 0.3 µM, the “IC50 fold lower than that of GFP-Sc-Dyn, AAA4 E/Q mutant” value [7] was ~ 5 fold and the EC50 [8] was 34 ± 11 µM. The EC50 [9] was 73 ± 114 µM, the “Hill slope, binding to AAA1 E/Q mutant (MST)” value ([9]; mean ± 95% CI, n=4) was 1.3 ± 0.9 and the EC50 [10] was 87 ± 104 µM. The “Hill slope, binding to AAA3 E/Q mutant (MST)” value ([10]; mean ± 95% CI, n=4) was 0.8 ± 0.3, the “Time until most microtubules become immotile” value (GFP-Sc-Dyn [11]) was at most 30 min and the “Microtubule gliding velocity, 30 minutes after treatment” value (GFP-Sc-Dyn [11]; [12]) was 3 ± 5. The “Microtubule gliding velocity, immediately after treatment” value (GFP-Sc-Dyn [11]; [12]) was 35 ± 19, the EC50 (Sc-DynGST) was 12.7 ± 2.5 µM and the “Pausing during processive runs (in words)” value (Sc-DynGST; single-molecule) was “no significant pausing”. For the same compound, the “Effect on dynein processivity (run length) (in words)” value (Sc-DynGST; [13]) was “little to no effect” and the “Effect on dynein velocity (in words)” value (Sc-DynGST; [13]) was “little to no effect”.
